Active and inactive are the calls of the source. The rule behind the calls is not given here.
Experiments:
Capan-2 = experiment: Antiproliferative activity against human Capan-2 cells assessed as inhibition of cell proliferation incubated for 3 days by CellTiter-Glo Luminescent Cell Viability Assay; type: functional, cell-based; conditions: Capan-2, 72 h
Method in brief: (§1)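 Cancer cell lines seeded in 384-well plates on day 1; compound added on day 2 and left for 3 days. On day 5 all medium was aspirated, and viable cells were quantified by CellTiter-Glo luminescence, which measures cellular ATP. Dose-dependent effects on proliferation were determined.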

NCI-H23 = experiment: Antiproliferative activity against human NCI-H23 cells assessed as inhibition of cell proliferation incubated for 3 days by CellTiter-Glo Luminescent Cell Viability Assay; type: functional, cell-based; conditions: NCI-H23, 72 h
Method in brief: (§2)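 Cells of each line were plated in 384-well plates on day 1 and exposed to compound from day 2 for 3 days. On day 5 all medium was aspirated. Viable cell number was read by CellTiter-Glo luminescence, which quantifies cellular ATP.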

MDA-MB-453 = experiment: Antiproliferative activity against human MDA-MB-453 cells assessed as inhibition of cell proliferation incubated for 3 days by CellTiter-Glo Luminescent Cell Viability Assay; type: functional, cell-based; conditions: MDA-MB-453, 72 h; method in brief: as §1
HCT-116 [1] = experiment: Antitumor activity against human HCT-116 cells xenografted in nude mouse assessed as reduction in Elk phosphorylation at S383 residue at 15 to 150 mg/kg/day administered via pump for 18 hrs by Reverse-Phase protein array analysis; type: functional, organism-based; conditions: dose 15-150 mg/kg/day
HPAC = experiment: Antiproliferative activity against human HPAC cells assessed as inhibition of cell proliferation incubated for 3 days by CellTiter-Glo Luminescent Cell Viability Assay; type: functional, cell-based; conditions: 72 h; method in brief: as §1
[2] = target: Serine/threonine-protein kinase Chk2 (Homo sapiens, UniProt O96017); experiment: Inhibition of human CHK2 assessed as inhibition constant in presence of ATP
[3] = target: Ribosomal protein S6 kinase alpha-1 (Homo sapiens, UniProt Q15418); experiment: Inhibition of human RSK1 in presence of ATP by cellular assay
HCT-116 [4] = experiment: Antitumor activity against human HCT-116 cells xenografted in nude mouse assessed as tumor growth inhibition at 3.3 mg/kg administered via pump for 9 days relative to control; type: functional; conditions: HCT-116, 216 h, time 9 day, read-out: TGI
HCT-116 [5] = experiment: Antitumor activity against human HCT-116 cells xenografted in nude mouse assessed as reduction in Ki67 at 15 to 25 mg/kg administered orally twice daily by immunohistochemical analysis; type: functional, organism-based; conditions: dose 15-25 mg/kg, route po, time 3-6 day, TDE = time-dependent effect
COLO 320DM = experiment: Inhibition of anchorage independent cell growth in human COLO 320DM cells incubated for 6 days by Alamar blue reagent based fluorescence plate reader analysis; type: functional; conditions: 144 h
HCC1187 = experiment: Antiproliferative activity against human HCC1187 cells assessed as inhibition of cell proliferation incubated for 3 days by CellTiter-Glo Luminescent Cell Viability Assay; type: functional, cell-based; conditions: HCC1187, 72 h; method in brief: as §1
[6] = target: T1, Receptor-type tyrosine-protein kinase FLT3 (Homo sapiens, UniProt P36888); experiment: Inhibition of human FLT3 in presence of ATP by cellular assay
T1 sequence (P36888 whole entry): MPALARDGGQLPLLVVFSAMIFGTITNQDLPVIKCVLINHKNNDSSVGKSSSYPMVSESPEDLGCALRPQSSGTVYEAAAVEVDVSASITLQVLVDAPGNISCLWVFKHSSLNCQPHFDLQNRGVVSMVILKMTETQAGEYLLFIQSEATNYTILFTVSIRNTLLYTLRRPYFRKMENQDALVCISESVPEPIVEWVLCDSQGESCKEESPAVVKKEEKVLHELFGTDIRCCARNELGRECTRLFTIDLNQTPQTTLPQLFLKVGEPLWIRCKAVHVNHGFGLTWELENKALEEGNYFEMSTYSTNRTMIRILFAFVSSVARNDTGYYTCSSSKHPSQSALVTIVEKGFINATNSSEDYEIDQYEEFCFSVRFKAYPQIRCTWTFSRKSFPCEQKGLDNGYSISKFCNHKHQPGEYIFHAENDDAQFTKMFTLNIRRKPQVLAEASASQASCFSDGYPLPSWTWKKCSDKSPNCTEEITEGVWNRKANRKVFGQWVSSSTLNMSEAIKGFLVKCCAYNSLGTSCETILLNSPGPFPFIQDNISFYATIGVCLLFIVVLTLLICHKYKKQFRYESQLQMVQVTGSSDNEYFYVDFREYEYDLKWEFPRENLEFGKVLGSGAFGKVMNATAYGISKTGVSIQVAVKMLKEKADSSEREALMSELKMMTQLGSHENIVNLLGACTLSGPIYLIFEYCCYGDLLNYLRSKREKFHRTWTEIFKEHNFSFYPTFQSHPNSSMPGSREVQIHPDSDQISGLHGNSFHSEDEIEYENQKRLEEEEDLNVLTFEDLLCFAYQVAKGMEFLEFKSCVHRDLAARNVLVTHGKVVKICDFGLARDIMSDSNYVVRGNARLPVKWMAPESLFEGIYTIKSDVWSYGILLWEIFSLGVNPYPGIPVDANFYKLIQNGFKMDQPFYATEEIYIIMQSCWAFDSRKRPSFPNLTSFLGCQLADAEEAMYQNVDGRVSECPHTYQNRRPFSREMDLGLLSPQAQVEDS

[7] = target: Tyrosine-protein kinase Fgr (Homo sapiens, UniProt P09769); experiment: Inhibition of human FGR in presence of ATP by cellular assay
NCI-H1573 = experiment: Inhibition of anchorage independent cell growth in human NCI-H1573 cells incubated for 6 days by Alamar blue reagent based fluorescence plate reader analysis; type: functional; conditions: NCI-H1573, 144 h
HCT-116 [8] = experiment: Antitumor activity against human HCT-116 cells xenografted in nude mouse assessed as reduction in Ki67 administered orally twice daily for 6 days by immunohistochemical analysis; type: functional; conditions: dose 15-25 mg/kg, route po, time 6.0 day
[9] = Antiproliferative activity against human Panc 05.04 cells assessed as inhibition of cell proliferation incubated for 3 days by CellTiter-Glo Luminescent Cell Viability Assay; type: functional, cell-based; conditions: Panc 05.04, 72 h; method in brief: as §2
HCC827 = experiment: Inhibition of anchorage independent cell growth in human HCC827 cells incubated for 6 days by Alamar blue reagent based fluorescence plate reader analysis; type: functional; conditions: HCC827, 144 h
PANC-08-13 = experiment: Antiproliferative activity against human PANC-08-13 cells assessed as inhibition of cell proliferation incubated for 3 days by CellTiter-Glo Luminescent Cell Viability Assay; type: functional, cell-based; conditions: PANC-08-13, 72 h; method in brief: as §2
NCI-H82 = experiment: Antiproliferative activity against human NCI-H82 cells assessed as inhibition of cell proliferation incubated for 3 days by CellTiter-Glo Luminescent Cell Viability Assay; type: functional, cell-based; conditions: NCI-H82, 72 h; method in brief: as §2
[10] = target: Ribosomal protein S6 kinase alpha-3 (Homo sapiens, UniProt P51812); experiment: Inhibition of human RSK2 in presence of ATP
NCI-H226 = experiment: Antiproliferative activity against human NCI-H226 cells assessed as inhibition of cell proliferation incubated for 3 days by CellTiter-Glo Luminescent Cell Viability Assay; type: functional, cell-based; conditions: NCI-H226, 72 h; method in brief: as §2

Tyrosine-protein kinase Fgr, sequence (P09769 whole entry): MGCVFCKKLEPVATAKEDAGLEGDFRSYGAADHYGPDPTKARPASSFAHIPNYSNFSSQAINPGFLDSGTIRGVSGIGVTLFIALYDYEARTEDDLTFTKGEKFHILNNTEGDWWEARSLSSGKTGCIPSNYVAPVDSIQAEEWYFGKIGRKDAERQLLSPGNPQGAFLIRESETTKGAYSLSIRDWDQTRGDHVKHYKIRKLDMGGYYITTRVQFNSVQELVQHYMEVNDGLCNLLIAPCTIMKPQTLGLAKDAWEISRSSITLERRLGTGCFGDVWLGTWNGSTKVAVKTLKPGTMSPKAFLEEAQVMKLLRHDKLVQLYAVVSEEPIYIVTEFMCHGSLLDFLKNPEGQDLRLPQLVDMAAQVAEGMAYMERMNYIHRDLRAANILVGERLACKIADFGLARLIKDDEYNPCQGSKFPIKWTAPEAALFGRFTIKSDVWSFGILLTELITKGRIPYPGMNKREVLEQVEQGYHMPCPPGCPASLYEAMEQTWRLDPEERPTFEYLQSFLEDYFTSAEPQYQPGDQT
Ribosomal protein S6 kinase alpha-3, sequence (P51812 whole entry): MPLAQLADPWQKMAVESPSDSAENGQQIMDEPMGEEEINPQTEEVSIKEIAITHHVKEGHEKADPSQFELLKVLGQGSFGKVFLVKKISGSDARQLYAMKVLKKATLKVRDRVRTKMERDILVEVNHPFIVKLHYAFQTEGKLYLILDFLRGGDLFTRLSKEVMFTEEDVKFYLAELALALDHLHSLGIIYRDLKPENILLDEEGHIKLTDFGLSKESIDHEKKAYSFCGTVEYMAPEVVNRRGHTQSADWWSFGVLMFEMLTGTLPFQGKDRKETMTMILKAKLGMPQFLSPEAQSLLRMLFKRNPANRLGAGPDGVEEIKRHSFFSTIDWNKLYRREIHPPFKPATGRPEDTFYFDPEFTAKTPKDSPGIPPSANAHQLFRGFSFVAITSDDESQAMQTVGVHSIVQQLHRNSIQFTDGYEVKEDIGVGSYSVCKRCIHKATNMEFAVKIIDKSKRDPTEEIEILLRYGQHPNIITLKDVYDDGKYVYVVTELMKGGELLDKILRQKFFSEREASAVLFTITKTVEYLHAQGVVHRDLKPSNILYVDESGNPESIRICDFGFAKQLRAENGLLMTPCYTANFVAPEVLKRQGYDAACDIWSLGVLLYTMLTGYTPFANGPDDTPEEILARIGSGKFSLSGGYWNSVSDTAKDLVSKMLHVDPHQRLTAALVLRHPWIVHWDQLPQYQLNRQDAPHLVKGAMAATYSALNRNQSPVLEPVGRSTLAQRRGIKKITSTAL
Serine/threonine-protein kinase Chk2, sequence (O96017 whole entry): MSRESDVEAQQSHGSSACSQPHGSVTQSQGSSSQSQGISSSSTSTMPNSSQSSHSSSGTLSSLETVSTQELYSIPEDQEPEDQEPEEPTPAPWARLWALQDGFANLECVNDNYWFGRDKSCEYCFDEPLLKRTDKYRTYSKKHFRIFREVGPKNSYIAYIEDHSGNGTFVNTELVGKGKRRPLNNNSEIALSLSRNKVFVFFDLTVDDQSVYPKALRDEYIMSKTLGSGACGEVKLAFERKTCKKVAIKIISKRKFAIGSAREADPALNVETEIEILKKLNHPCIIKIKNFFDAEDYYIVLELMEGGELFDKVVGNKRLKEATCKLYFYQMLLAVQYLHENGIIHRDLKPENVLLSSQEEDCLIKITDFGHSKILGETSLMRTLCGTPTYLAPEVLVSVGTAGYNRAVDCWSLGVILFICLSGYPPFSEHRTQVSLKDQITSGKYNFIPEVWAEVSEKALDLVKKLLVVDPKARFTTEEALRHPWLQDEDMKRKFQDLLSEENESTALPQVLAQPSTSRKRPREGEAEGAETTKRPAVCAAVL
Ribosomal protein S6 kinase alpha-1, sequence (Q15418 whole entry): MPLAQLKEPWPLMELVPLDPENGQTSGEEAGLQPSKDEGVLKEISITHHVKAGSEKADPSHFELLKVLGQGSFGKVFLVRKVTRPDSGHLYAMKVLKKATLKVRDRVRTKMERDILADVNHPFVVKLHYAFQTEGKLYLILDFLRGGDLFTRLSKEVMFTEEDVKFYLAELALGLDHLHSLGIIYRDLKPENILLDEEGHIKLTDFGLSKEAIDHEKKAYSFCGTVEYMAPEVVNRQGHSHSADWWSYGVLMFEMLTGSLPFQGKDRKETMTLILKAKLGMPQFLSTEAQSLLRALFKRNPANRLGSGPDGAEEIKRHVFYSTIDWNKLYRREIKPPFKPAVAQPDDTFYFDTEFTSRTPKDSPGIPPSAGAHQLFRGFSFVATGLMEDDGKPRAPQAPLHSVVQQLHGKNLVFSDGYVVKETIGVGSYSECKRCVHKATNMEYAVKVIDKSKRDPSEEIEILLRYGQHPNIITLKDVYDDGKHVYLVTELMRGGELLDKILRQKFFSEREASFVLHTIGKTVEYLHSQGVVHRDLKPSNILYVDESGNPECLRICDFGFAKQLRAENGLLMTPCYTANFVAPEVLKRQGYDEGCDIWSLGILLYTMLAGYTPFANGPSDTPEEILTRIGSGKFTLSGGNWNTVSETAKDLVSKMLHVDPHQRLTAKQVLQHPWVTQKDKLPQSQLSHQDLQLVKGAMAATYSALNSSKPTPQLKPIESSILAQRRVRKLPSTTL

SMILES: Cc1nc(Nc2n[nH]c3c2CN(C(=O)N[C@H](CN(C)C)c2ccccc2)C3(C)C)c2sccc2n1 [PF-03758309]
- IC50 (Capan-2): 136 nM
- IC50 (NCI-H23): 25 nM
- IC50 (MDA-MB-453): 13.3 nM
- Activity (HCT-116 [1]): Active
- IC50 (HPAC): 265 nM
- Ki [2]: 3 nM
- IC50 [3]: 543 nM
- inhibition in vivo at 3.3 mg/kg (HCT-116 [4]): 114%
- Activity (HCT-116 [5]): Tde
- IC50 (COLO 320DM): 373 nM
- IC50 (HCC1187): 0.24 nM
- IC50 [6]: 407 nM
- IC50 [7]: 4680 nM
- IC50 (NCI-H1573): 2.37 nM
- Activity (HCT-116 [8]): Dose-Dependent Effect
- IC50 [9]: 51 nM
- IC50 (HCC827): 2.18 nM
- IC50 (PANC-08-13): 12 nM
- IC50 (NCI-H82): 2.1 nM
- IC50 [10]: 2 nM
- IC50 (NCI-H226): 9.3 nM

Reference: ChEMBL document CHEMBL5678802, “Small-molecule p21-activated kinase inhibitor PF-3758309 is a potent inhibitor of oncogenic signaling and tumor growth” (Proc Natl Acad Sci U S A, 2010)
